Values after ≈ are worked out from the molar mass of the structure shown. Active and inactive are the calls of the source. No cut-off for these calls is given here.
Columns and labels:
[1] = target: T1, Cyclin-dependent kinase 4 (Homo sapiens, UniProt P11802); assay: Inhibition of CDK4-mediated retinoblastoma protein phosphorylation by dose-response curve analysis
Procedure, shortened: (§1)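 Kinase assay read as Rb phosphorylation by cyclin D1-CDK4 or cyclin E-CDK2. IC50 is the concentration (μg/mL) giving 50% inhibition of Rb phosphorylation, read from the dose-response curve. Values are means of at least two determinations.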

[2] = target: Cyclin-dependent kinase 2 (Homo sapiens, UniProt P24941); assay: Inhibition of CDK2-mediated retinoblastoma protein phosphorylation by dose-response curve analysis; procedure, shortened: as §1
[3] = system: PC-6; assay: Antiproliferative activity against human PC6 cells by dose-response curve analysis; format: functional, cell-based
Procedure, shortened: (§2)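 Cell growth inhibition measured from dose-response curves at ten concentrations. IC50 is the concentration giving 50% growth inhibition, read from these curves.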

[4] = system: HCT-116; assay: Antiproliferative activity against human HCT116 cells by dose-response curve analysis; format: functional, cell-based; procedure, shortened: as §2
[5] = system: HCT-116; assay: Antitumor activity against human HCT116 cells xenografted in nude mouse assessed as maximum inhibition of […] growth at 200 mg/kg, iv qd for 4 days; format: functional; conditions: HCT-116, 96 h
Procedure, shortened: (§3)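 HCT116 solid tumours in mice. Hydrochloride salt dissolved in 40% Captisol, dosed 200 mg/kg once daily for 4 days (qdx4), i.v. or p.o. Read-outs: maximum inhibition rate of tumour volume, maximum body weight loss, and toxic deaths out of 5 mice.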

[6] = system: HCT-116; assay: Cell cycle arrest in human HCT116 cells assessed as decrease in accumulation at G2/M phase at 500 ng/mL after 16 hrs by FACS analysis; format: functional, cell-based
Procedure, shortened: (§4)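 HCT116 cells exposed to test compound at various concentrations for 16 hr, then collected. DNA content measured by flow cytometry to assign G1, S and G2/M fractions.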

[7] = system: Mus musculus; assay: Toxicity in nude mouse xenografted with human HCT116 cells assessed as death at 200 mg/kg, po qd for 4 days; format: organism-based, HCT-116; design: dose 200 mg/kg, route oral; conditions: in vivo, 96 h
Procedure, shortened: (§5)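 Mice bearing HCT116 colon solid tumours (n=5 per group) dosed as the hydrochloride salt dissolved in 40% Captisol at 200 mg/kg once daily for 4 days (qdx4), i.v. or p.o. Toxicity recorded as the number of mice dead from toxicity over the number used, with maximum body-weight loss also noted.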

[8] = system: MKN-28; assay: Antiproliferative activity against human MKN28 cells by MTT assay; format: functional, cell-based; procedure, shortened: as §2
[9] = system: Mus musculus; assay: Toxicity in nude mouse xenografted with human HCT116 cells assessed as maximum body weight loss at 200 mg/kg, po qd for 4 days; format: organism-based, HCT-116; design: dose 200 mg/kg, route oral; conditions: in vivo, 96 h; procedure, shortened: as §3
[10] = system: HCT-116; assay: Cell cycle arrest in human HCT116 cells assessed as accumulation at G1 phase at 500 ng/mL after 16 hrs by FACS analysis; format: functional; procedure, shortened: as §4
[11] = system: Mus musculus; assay: Toxicity in nude mouse xenografted with human HCT116 cells assessed as maximum body weight loss at 200 mg/kg, iv qd for 4 days; format: organism-based, HCT-116; design: dose 200 mg/kg, route intravenous; conditions: in vivo, 96 h; procedure, shortened: as §3
[12] = Antiproliferative activity against mouse B16-BL6 cells by MTT assay; format: functional, cell-based; procedure, shortened: as §2
[13] = system: MDA-MB-231; assay: Antiproliferative activity against human MDA-MB-231 cells by MTT assay; format: functional, cell-based; procedure, shortened: as §2
[14] = system: Mus musculus; assay: Toxicity in nude mouse xenografted with human HCT116 cells assessed as death at 200 mg/kg, iv qd for 4 days; format: organism-based, HCT-116; design: dose 200 mg/kg, route intravenous; conditions: in vivo, 96 h; procedure, shortened: as §5
[15] = system: HCT-116; assay: Antiproliferative activity against SN2-3-resistant human HCT116 cells by MTT assay; format: functional, cell-based; procedure, shortened: as §2
[16] = system: WiDr; assay: Antiproliferative activity against human WiDr cells by MTT assay; format: functional, cell-based; procedure, shortened: as §2
[17] = Solubility in 40% captisol; format: physicochemical
[18] = system: HCT-116; assay: Antitumor activity against human HCT116 cells xenografted in nude mouse assessed as maximum inhibition of […] growth at 200 mg/kg, po qd for 4 days; format: functional; conditions: HCT-116, 96 h; procedure, shortened: as §3
[19] = system: HCT-116; assay: Antiproliferative activity against docetaxal-resistant human HCT116 cells by MTT assay; format: functional, cell-based; procedure, shortened: as §2
[20] = system: HCT-116; assay: Cell cycle arrest in human HCT116 cells assessed as decrease in accumulation at S phase at 500 ng/mL after 16 hrs by FACS analysis; format: functional, cell-based; procedure, shortened: as §4
[21] = system: MDA-MB-468; assay: Antiproliferative activity against human MDA-MB-468 cells by MTT assay; format: functional, cell-based; procedure, shortened: as §2
[22] = system: DLD-1; assay: Antiproliferative activity against human DLD1 cells by MTT assay; format: functional, cell-based; procedure, shortened: as §2
[23] = system: P388; assay: Antiproliferative activity against mouse P388 cells by MTT assay; format: functional, cell-based; procedure, shortened: as §2
[24] = Aqueous solubility in water; format: physicochemical
[25] = target: T1, Cyclin-dependent kinase 4; assay: Inhibition of CDK4-mediated retinoblastoma protein phosphorylation up to 20 ug/mL by dose-response curve analysis; procedure, shortened: as §1
[26] = target: T1, Cyclin-dependent kinase 4; assay: Inhibition of CDK4-mediated retinoblastoma protein phosphorylation up to 20 ug/mL by dose-response curve analysis
[27] = system: HCT-116; assay: Cell cycle arrest in human HCT116 cells assessed as increase in accumulation at G1 phase after 16 hrs by FACS analysis; format: functional, cell-based; procedure, shortened: as §4

Row | Structure (SMILES) | IC50 [1] | IC50 [2] | IC50 [4] | IC50 [3] | other results
1 | C(=N/Nc1ncnc2sc3c(c12)CCCC3)/c1cccs1 | > 63.6 µM | > 63.6 µM |  |  | 
2 | Cc1cc2c(N/N=C\c3cccs3)ncnc2s1 | 6.92 µM | 6.2 µM |  |  | 
3 | CC(C)(C)c1cc2c(N/N=C\c3ccccn3)ncnc2s1 | 2.89 µM | 8.99 µM | 0.014 µg/mL (≈ 0.045 µM) | 0.009 µg/mL (≈ 0.0289 µM) | inhibition in vivo at 200 mg/kg [5]: 67.9%; Activity [6]: Active; Activity [7]: Non-toxic; IC50 [8]: 0.049 µg/mL (≈ 0.157 µM); Activity [9]: 4.6%; Activity [10]: 64%; Activity [11]: 22.6%; IC50 [12]: 0.045 µg/mL (≈ 0.145 µM); IC50 [13]: 0.019 µg/mL (≈ 0.061 µM); Activity [14]: Non-toxic; IC50 [15]: 0.005 µg/mL (≈ 0.0161 µM); IC50 [16]: 0.019 µg/mL (≈ 0.061 µM); solubility [17]: Soluble; inhibition in vivo at 200 mg/kg [18]: 54.1%; IC50 [19]: 0.007 µg/mL (≈ 0.0225 µM); Activity [20]: Active; IC50 [21]: 0.008 µg/mL (≈ 0.0257 µM); IC50 [22]: 0.037 µg/mL (≈ 0.119 µM); IC50 [23]: 0.006 µg/mL (≈ 0.0193 µM)
4 | CC(C)c1cc2c(N/N=C\c3ccccn3)ncnc2s1 | 2.96 µM | 10.4 µM | 0.01 µg/mL (≈ 0.0336 µM) | 0.003 µg/mL (≈ 0.0101 µM) | 
5 | CC(C)c1cc2c(N/N=C\c3cccs3)ncnc2s1 | 0.165 µM | 1.16 µM |  |  | solubility [24]: < 0.1 µg/mL
6 | C/C(=N/Nc1ncnc2sc(C(C)C)cc12)c1cccs1 | 8.85 µM | 28.1 µM |  |  | 
7 | CCc1cc2c(N/N=C\c3cccs3)nc(C)nc2s1 | > 66.1 µM | > 66.1 µM |  |  | 
8 | CCc1c(C)sc2ncnc(N/N=C\c3cccs3)c12 | 52.9 µM | 39.7 µM |  |  | 
9 | CC(C)c1cc2c(-n3ccc(-c4cccs4)n3)ncnc2s1 | > 61.3 µM | > 61.3 µM |  |  | Activity [25]: inactive
10 | CC(C)c1cc2c(N/N=C\c3ccco3)ncnc2s1 | 1.36 µM | 1.92 µM |  | 3.78 µg/mL (≈ 13.2 µM) | 
11 | CC(C)(C)c1cc2c(N/N=C\c3cccc(CN4CCOCC4)n3)ncnc2s1 | 0.414 µM | 13.4 µM | 0.363 µg/mL (≈ 0.884 µM) | 0.261 µg/mL (≈ 0.636 µM) | 
12 | C(=N/Nc1ncnc2sc(Cc3ccccc3)cc12)/c1cccs1 | > 57.1 µM | 18.5 µM |  |  | Activity [26]: inactive
13 | CCc1cc2c(N/N=C\c3cccs3)nc(-c3ccccc3)nc2s1 | > 54.9 µM | > 54.9 µM |  |  | 
14 | CC(C)c1cc2c(N/N=C\c3ccccc3)ncnc2s1 | 1.59 µM | 2.97 µM |  | 0.651 µg/mL (≈ 2.2 µM) | 
15 | CN(C)Cc1cccc(/C=N\Nc2ncnc3sc(C(C)(C)C)cc23)n1 | 0.152 µM | 3.8 µM | 0.429 µg/mL (≈ 1.16 µM) | 0.381 µg/mL (≈ 1.03 µM) | IC50 [8]: 1.39 µg/mL (≈ 3.77 µM); solubility [24]: 44 µg/mL (≈ 119 µM); IC50 [12]: 1.09 µg/mL (≈ 2.96 µM); Activity [27]: Dose-dependent effect; IC50 [13]: 0.919 µg/mL (≈ 2.49 µM); IC50 [15]: 0.755 µg/mL (≈ 2.05 µM); IC50 [16]: 0.889 µg/mL (≈ 2.41 µM); IC50 [19]: 0.973 µg/mL (≈ 2.64 µM); IC50 [21]: 0.315 µg/mL (≈ 0.855 µM); IC50 [22]: 0.506 µg/mL (≈ 1.37 µM); IC50 [23]: 0.37 µg/mL (≈ 1 µM)
16 | Cc1csc2ncnc(N/N=C\c3cccs3)c12 | > 72.9 µM | > 72.9 µM |  |  | 
17 | CC(C)c1cc2c(N/N=C\c3ccncc3)ncnc2s1 | 0.807 µM | 1.11 µM |  | > 10 µg/mL | 
18 | CC(C)c1cc2c(N/N=C\c3cccnc3)ncnc2s1 | 1.85 µM | 2.35 µM |  | 0.889 µg/mL (≈ 2.99 µM) | 

Further lines, with some results ahead:

Row | IC50 [1] | IC50 [2] | IC50 [4] | Structure (SMILES) | IC50 [3] | other results
19 | 1.61 µM | 1.8 µM |  | CC(C)(C)c1cc2c(N/N=C\c3cccnc3)ncnc2s1 | 1.45 µg/mL (≈ 4.66 µM) | 
20 | 1.73 µM | 10.6 µM | 0.059 µg/mL (≈ 0.173 µM) | CC(C)(C)c1cc2c(N/N=C\c3cccc(CN)n3)ncnc2s1 | 0.036 µg/mL (≈ 0.106 µM) | 
21 | 1.6 µM | 21.2 µM | 0.268 µg/mL (≈ 0.823 µM) | Cc1cccc(/C=N\Nc2ncnc3sc(C(C)(C)C)cc23)n1 | 0.258 µg/mL (≈ 0.793 µM) | 
22 | 1.03 µM | 6.15 µM | 0.039 µg/mL (≈ 0.114 µM) | CC(C)(C)c1cc2c(N/N=C\c3cccc(CO)n3)ncnc2s1 | 0.034 µg/mL (≈ 0.0996 µM) | 
23 | 13 µM | 16.6 µM |  | CCc1cc2c(N/N=C\C3CC3)ncnc2s1 |  | 
24 | 2.6 µM | 3.81 µM | 1.61 µg/mL (≈ 5.58 µM) | CCc1cc2c(N/N=C\c3cccs3)ncnc2s1 | 0.566 µg/mL (≈ 1.96 µM) | IC50 [8]: 2.86 µg/mL (≈ 9.92 µM); IC50 [12]: 2.44 µg/mL (≈ 8.46 µM); IC50 [13]: 1.87 µg/mL (≈ 6.48 µM); IC50 [15]: 1.34 µg/mL (≈ 4.65 µM); IC50 [16]: 1.36 µg/mL (≈ 4.72 µM); IC50 [19]: 1.21 µg/mL (≈ 4.2 µM); IC50 [21]: 0.048 µg/mL (≈ 0.166 µM); IC50 [22]: 1.12 µg/mL (≈ 3.88 µM); IC50 [23]: 1.01 µg/mL (≈ 3.5 µM)
25 | 16.8 µM | 14.5 µM | 1.66 µg/mL (≈ 6.33 µM) | CCc1cc2c(N/N=C\C(C)(C)C)ncnc2s1 | 1.55 µg/mL (≈ 5.91 µM) | 
26 | 0.379 µM | 1.77 µM |  | CC(C)(C)c1cc2c(N/N=C\c3cccs3)ncnc2s1 |  | 
27 | 0.705 µM | 20 µM | 0.185 µg/mL (≈ 0.522 µM) | CNCc1cccc(/C=N\Nc2ncnc3sc(C(C)(C)C)cc23)n1 | 0.189 µg/mL (≈ 0.533 µM) | IC50 [8]: 0.686 µg/mL (≈ 1.94 µM); IC50 [12]: 0.379 µg/mL (≈ 1.07 µM); IC50 [13]: 0.279 µg/mL (≈ 0.787 µM); IC50 [15]: 0.269 µg/mL (≈ 0.759 µM); IC50 [16]: 0.263 µg/mL (≈ 0.742 µM); IC50 [19]: 0.29 µg/mL (≈ 0.818 µM); IC50 [21]: 0.159 µg/mL (≈ 0.449 µM); IC50 [22]: 0.221 µg/mL (≈ 0.623 µM); IC50 [23]: 0.131 µg/mL (≈ 0.37 µM)
28 | 2.7 µM | 36.9 µM | 0.02 µg/mL (≈ 0.0615 µM) | Cc1ccc(/C=N\Nc2ncnc3sc(C(C)(C)C)cc23)nc1 | 0.009 µg/mL (≈ 0.0277 µM) | 
